Bioassay records from PubChem.
The list is not random: actives were taken first. Their share in the collection is about 4%.
Pf gametocyte: inhibitors of late stage P. falciparum gametocyte viability; P. falciparum stage V gametocytes, ATP luminescence, 24 h; inhibition, % at 10.9 µM; 150,000 tested, 0.065% active;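 active = inhibition above the mean plus 3 SD of compounds within the control limits, set per campaign, cut at about 38% in these data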
WT yeast gro inh: growth inhibition of WT yeast, mitochondrial fusion screen; mitochondrial fusion phenotypic screen, WT strain; 190,000 tested, 2.1% active; inhibition, % at 10 µM; AID 1362; in the data active = inhibition above about 58%; tested in S. cerevisiae
b-catenin transl: modulators of beta-catenin nuclear translocation; 190,000 tested, 0.3% active; nuclear translocation activity, % at 5 µM; AID 1665; HeLa beta-catenin nuclear translocation, immunofluorescence imaging;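 active = nuclear translocation activity above 50% at 5 µM, with a well cell count of 50 or more; inconclusive = wells under 50 cells across six images, flagged as toxic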;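 note: per-cell ratio of nuclear to cytoplasmic median beta-catenin stain intensity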
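Test system: human HeLa cells, native beta-catenin. Compound dosing: 5 µM primary single dose, 0.1% DMSO, 0.02–20 µM confirmation series. Incubation: compound exposure 24 h at 37°C. Detection: beta-catenin immunostaining with DAPI counterstain, 20x imaging, 6 fields/well. Read-out basis: Nuclear/cytoplasmic beta-catenin signal ratio, % activation.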
MT stabilizer: stabilizes microtubules in HeLa cells; HeLa tubulin immunostaining HCS, 24 h; share of cells brighter than vehicle mean+2SD; % tubulin-high responders, % at 10 µM; 200,000 tested, 0.83% active; AID 2205;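 active = plate Z-score above 3 for both tubulin-high and condensed-nucleus cell shares, with cell loss under 80%, at 10 µM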;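 note: anti alpha tubulin signal scored within the nucleus-defined area of each cell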
Cl transport mod: modulates chloride dependent transport by human KCC2 | Q9H2X9 | KCC2 cells, thallium flux FluoZin-2 fluorescence | B-score of Tl+ flux slope (higher = more flux/activation; lower = inhibition) at 10 µM | 190,000 tested, 2.2% active;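 active = thallium flux slope and its plate-corrected score both differing from the plate sample mean at a set confidence after two filtering rounds, in either direction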;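 note: slope of fluorescence scaled to starting intensity during 10 to 20 s after thallium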
Target sequence (Q9H2X9 whole entry, looked up): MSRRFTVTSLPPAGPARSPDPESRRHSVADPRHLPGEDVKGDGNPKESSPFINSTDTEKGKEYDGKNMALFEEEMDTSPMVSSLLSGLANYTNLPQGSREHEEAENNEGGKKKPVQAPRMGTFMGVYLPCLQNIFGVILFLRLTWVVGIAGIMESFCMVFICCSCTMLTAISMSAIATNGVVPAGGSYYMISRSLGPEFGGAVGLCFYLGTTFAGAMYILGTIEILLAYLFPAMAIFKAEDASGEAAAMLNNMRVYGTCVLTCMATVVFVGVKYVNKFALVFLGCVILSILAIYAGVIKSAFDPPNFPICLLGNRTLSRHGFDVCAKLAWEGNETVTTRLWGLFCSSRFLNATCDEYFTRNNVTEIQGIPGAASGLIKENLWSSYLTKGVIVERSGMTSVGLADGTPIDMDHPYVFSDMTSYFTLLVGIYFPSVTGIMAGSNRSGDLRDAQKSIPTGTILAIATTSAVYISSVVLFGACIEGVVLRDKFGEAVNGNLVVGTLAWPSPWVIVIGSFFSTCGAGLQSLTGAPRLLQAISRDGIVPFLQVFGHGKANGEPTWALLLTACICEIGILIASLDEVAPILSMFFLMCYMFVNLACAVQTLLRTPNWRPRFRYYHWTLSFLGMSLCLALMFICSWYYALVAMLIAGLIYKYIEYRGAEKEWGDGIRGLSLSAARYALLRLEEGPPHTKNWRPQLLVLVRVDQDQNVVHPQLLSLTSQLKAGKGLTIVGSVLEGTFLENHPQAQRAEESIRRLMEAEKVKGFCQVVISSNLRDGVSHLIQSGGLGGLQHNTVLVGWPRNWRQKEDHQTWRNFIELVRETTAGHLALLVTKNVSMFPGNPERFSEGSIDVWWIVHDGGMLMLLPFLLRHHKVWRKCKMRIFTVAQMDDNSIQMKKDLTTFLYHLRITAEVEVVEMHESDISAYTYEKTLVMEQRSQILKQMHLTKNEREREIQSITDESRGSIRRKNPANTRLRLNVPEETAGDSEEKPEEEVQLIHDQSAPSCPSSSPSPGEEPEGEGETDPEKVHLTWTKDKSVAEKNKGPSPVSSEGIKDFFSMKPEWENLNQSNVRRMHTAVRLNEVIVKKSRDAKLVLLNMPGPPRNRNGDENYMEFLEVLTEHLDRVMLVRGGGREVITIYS
KCC2 sec1: KCC2 (human) modulation, secondary assay; shares compounds with Cl transport mod; HEK293-KCC2, thallium flux, FluoZin2 fluorescence; active compounds read high; normalised thallium flux (F/F0 slope) at 10 µM; 3,700 tested, 15% active; AID 1713;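 active = thallium flux slope above the same plate's solvent-only control mean plus 3 SD; inconclusive = the two replicate wells disagree; inactive = no significant difference from solvent-only control wells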
KCC2 bumet counter: bumetanide-insensitive thallium flux in KCC2 cells with ouabain, counter-screen | 3,700 tested, 49% active | shares compounds with Cl transport mod | normalized thallium flux at 10 µM | HEK293-KCC2 + bumetanide/ouabain, thallium flux FluoZin2; active compounds read high | AID 1714;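 active = thallium entry rate above the same plate's blocked-transporter control wells by more than 3 SD; inconclusive = the two repeat wells disagree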;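 note: raw slope of fluorescence over initial fluorescence between 10 and 20 s after thallium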
KCC2 sec2: confirmation of human KCC2 transport modulators. shares compounds with Cl transport mod. HEK293-KCC2, thallium flux FluoZin2 fluorescence; actives lie on both sides; F/F0 rise rate, 10–20 s post-thallium. normalized thallium flux at 10 µM. 3,700 tested, 23% active. AID 1715;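 active = thallium flux slope more than 3 SD above or below the plate's solvent-only control mean, mostly below; inconclusive = the two repeat wells disagreed; inactive = no significant shift from solvent-only controls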
HEK293 Tl flux: parental HEK flux effect, counter-screen. shares compounds with Cl transport mod. HEK293 parental cells, thallium flux FluoZin2, ouabain; baseline-ratio fluorescence slope, 10–20 s after thallium. thallium flux rate (normalised fluorescence) at 10 µM. 3,700 tested, 46% active. AID 1716;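 active = thallium flux rate significantly above the same plate's solvent-only control wells, beyond their mean plus 3 SD; inconclusive = the two replicate wells gave conflicting results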
KCC2 retest ouab: KCC2 (human) modulation, ouabain retest; 3,700 tested, 48% active; raw Tl+ flux slope (below DMSO = inhibition, above = activation) at 10 µM; shares compounds with Cl transport mod; HEK293-KCC2, thallium flux FluoZin2 fluorescence; bidirectional: low = inhibitor, high = activator;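 active = thallium flux slope beyond 3 SD from same-plate DMSO control mean in most replicates, usually higher, sometimes lower; inconclusive = repeat tests gave conflicting results; inactive = no significant difference from controls in most replicates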;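 note: slope of initial-normalized fluorescence between seconds 10 and 20 after thallium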
HEK counter2: counter-screen for KCC2 modulators: effect in parental HEK293 cells; shares compounds with Cl transport mod; thallium flux FluoZin-2 fluorescence slope; thallium flux slope at 10 µM; 3,700 tested, 33% active; AID 1718;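 active = thallium flux slope above the same plate's solvent-control mean plus 3 SD in both duplicate wells; inconclusive = duplicate wells that disagreed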;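 note: run without ouabain in cells lacking the KCC2 cotransporter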
A number is an active result; - = inactive; ? = inconclusive; . = not tested or not shown.

SMILES | Pf gametocyte | WT yeast gro inh | b-catenin transl | MT stabilizer | Cl transport mod | KCC2 sec1 | KCC2 bumet counter | KCC2 sec2 | HEK293 Tl flux | KCC2 retest ouab | HEK counter2
S=C(Nc1ccccc1)Nc1nc2ccccc2n1CCOc1ccccc1 | - | - | - | 30 | 29 | 0.011 | 0.059 | - | 0.017 | 0.036 | ?
O=C(CCc1nnc(Cc2ccc3c(c2)OCO3)o1)NC(c1ccccn1)C(F)(F)F (stereo not given) | . | - | - | - | - | . | . | . | . | . | .
S=C(NCc1ccccc1)NNc1nc2ccccc2[nH]1 | - | - | - | - | - | . | . | . | . | . | .
CCc1nnc(NC(=O)CSc2nnc(COc3ccccc3C)o2)s1 | . | - | - | - | . | - | ? | 0.0251 | ? | 0.0156 | -
CCOc1cc2c(cc1OCC)C(c1ccc(OC)c(OC)c1)N(c1ccc(C(=O)O)cc1)C(=O)C2 (stereo not given) | . | - | - | - | - | . | . | . | . | . | .
CC(Oc1ccc(Cl)cc1Cl)c1ccnc(N)n1 (stereo not given) | - | - | - | - | -2.9 | - | - | - | - | - | -
CCCCCC(=O)NNC(=S)NC(=O)c1ccc([N+](=O)[O-])cc1 | - | 61.5 | - | - | 13.1 | - | 0.027 | - | 0.0197 | 0.0326 | 0.0198
COc1ccc(/C=N/Nc2nc(Nc3ccccc3)nc(N3CCCC3)n2)cc1 | . | - | - | - | - | . | . | . | . | . | .
O=C(NC(=S)N1CCN(c2ccc(F)cc2)CC1)C12CC3CC(CC(C3)C1)C2 | . | - | - | - | - | . | . | . | . | . | .
CC1=C(C(=O)OCCOc2ccccc2)C(c2ccsc2)NC(=O)N1C (stereo not given) | - | - | - | - | -6.6 | - | - | 0.03 | - | 0.016 | -
O=C(C1=C[C@H](C2CC2)C[C@H](OCc2ccc(CO)cc2)O1)N1CCN(Cc2ccc3c(c2)OCO3)CC1 | - | - | - | - | - | . | . | . | . | . | .
Cc1nc(NC(=O)c2ccco2)sc1C(=O)Nc1ccc(Br)cc1 | . | - | - | - | -5.26 | - | - | ? | - | - | -
Cc1ccc(NC(=O)c2ccco2)c([N+](=O)[O-])c1 | - | - | - | - | . | . | . | . | . | . | .
CN1CCN(S(=O)(=O)c2ccc(-c3ccc(Cl)cc3)cc2)CC1 | - | - | . | - | . | - | - | - | - | 0.0173 | -
CCN(CCO)C(=O)CC1C(=O)NCCN1Cc1c(F)cccc1Cl (stereo not given) | - | - | - | - | . | . | . | . | . | . | .
COc1cc(-n2nc(C)c3c2OC(N)=C(C#N)C3c2ccccc2)c(Cl)c(Br)c1O (stereo not given) | - | - | - | - | -2.57 | - | 0.00279 | 0.0269 | 0.00592 | 0.014 | ?
c1ccc(Cc2nn3c(Cn4nnc5ccccc54)nnc3s2)cc1 | - | - | - | - | - | . | . | . | . | . | .
O=C(Nc1nc2ccsc2c(=O)s1)c1ccc(F)cc1 | - | . | - | . | 3.76 | - | ? | - | 0.0111 | - | -
CCc1ccc(OCCNC(=O)c2ccccc2SCc2ccccc2)cc1 | - | - | - | - | . | - | ? | 0.024 | - | 0.0146 | -
CCOC(=O)c1cc2c(nc1NC(=S)NCc1ccccc1)CCCC2 | - | - | - | - | 5.23 | - | 0.0296 | 0.039 | 0.0384 | 0.0633 | 0.0183
Cc1ccc(C)c(NC(=O)c2cc[n+](C)cc2)c1 | - | . | . | . | . | . | . | . | . | . | .
CS(=O)(=O)N1CCN(C(=O)NC2CCCCC2)CC1 | - | - | - | - | - | . | . | . | . | . | .
S=C(Nc1cccc2ccccc12)N1CCN(c2ncccn2)CC1 | . | - | - | - | - | . | . | . | . | . | .
COc1ccc2[nH]c(-c3ccccc3)cc2c1 | . | . | - | . | - | . | . | . | . | . | .
S=c1[nH]c2ccc(Cl)cc2s1 | . | . | - | . | 86 | 0.043 | 0.0981 | 0.0852 | 0.0874 | 0.0873 | 0.0585
CCOc1ccc(OCC)c(NC(=O)Cn2c(C)nc3ccccc3c2=O)c1 | - | - | - | - | - | . | . | . | . | . | .
CCCCn1nnc(NC(=O)c2ccc(-c3ccccc3[N+](=O)[O-])o2)n1 | - | - | - | - | - | . | . | . | . | . | .
